The values below come from ChEMBL document CHEMBL1152445, “Modulation of multidrug resistance protein 1 (MRP1/ABCC1)-mediated multidrug resistance by bivalent apigenin homodimers and their derivatives” (J Med Chem, 2009).

Molecules are shown by their SMILES. Calls of active or inactive are those of the source. No cut-off for these calls is given here.

A short description of data set [1]: Cytotoxicity against human 2008/P cells at 0.5 uM after 5 days by MTS assay. The conditions noted are these: 120 h. The format is cell-based.
Data set [2] is described as follows: Cytotoxicity against human 2008/MRP1 cells at 0.5 uM by MTS assay. The format is cell-based. The conditions noted are these: 2008/mrp1, 0.5 µM. Background: Tetrazolium assays rely on reduction of a dye to a coloured formazan, in cell work by metabolically active cells.
The nature of data set [3]: Cytotoxicity against human 2008/P cells after 5 days by MTS assay. The format is cell-based. The note with it: 120 h.
A short description of data set [4]: Cytotoxicity against human 2008/MRP1 cells after 5 days by MTS assay. The format is cell-based. The conditions noted are these: 2008/MRP1, 120 h.
The species entered for a further data set is Homo sapiens. Description: Increase in doxorubicin accumulation in doxorubicin-co-incubated human 2008/P cells at 3 uM after 120 mins by spectrofluorimetry. The format is functional. Put shortly: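 5 × 10^5 cells of the parental ovarian line incubated 120 min at 37 °C with 20 μM doxorubicin plus 3 μM modulator, 0.3% DMSO as vehicle control. Cells washed twice with cold PBS pH 7.4 and lysed in 0.75 M HCl/0.2% Triton X-100 in isopropanol, then 20 min at 37 °C. Supernatant fluorescence read at ex 460/em 610 nm. Duplicate, three repeats, mean ± SEM.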

For data set [5], the target named is ATP-binding cassette sub-family C member 2 (Homo sapiens, UniProt Q92887). The data set can be described thus: Inhibition of MRP2.
The subject of another data set is Mus musculus. The data set can be described thus: Potentiation of vincristine-efficacy in nude mouse model assessed as regression of tumor volume at 8 mg/kg in presence of 0.5 mg/kg vincristine. The format is functional.
Data set [6] concerns the target T1, Multidrug resistance-associated protein 1 (Homo sapiens, UniProt P33527). The data set can be described thus: Reversal of MRP1-mediated doxorubicin resistance in human 2008/MRP1 cells assessed as ratio of doxorubicin IC50 to doxorubicin IC50 in presence of compound at 0.5 uM. The format is cell-based. The note with it: 2008/mrp1, 0.5 µM.
The target in data set [7] is T1, Multidrug resistance-associated protein 1. The data set can be described thus: Reversal of MRP1-mediated doxorubicin resistance in doxorubicin co-incubated human 2008/MRP1 cells assessed as increase in doxorubicin accumulation at 3 uM after 120 mins by spectrofluorimetry relative to control. Type of data set: cell-based. The note with it: 2008/mrp1, 2 h.
The target is the same in data set [8]. Description: Reversal of MRP1-mediated doxorubicin resistance in doxorubicin co-incubated human 2008/MRP1 cells assessed as effect on doxorubicin accumulation at […] after 120 mins by spectrofluorimetry. Type of data set: cell-based. The note with it: 2008/mrp1, 2 h.
A short description of data set [9]: Anticancer activity against human 2008/P cells after 5 days by MTS assay. Type of data set: functional, cell-based. The conditions noted are these: 120 h.
Data set [10] in a line: Anticancer activity against human 2008/MRP1 cells after 5 days by MTS assay. The format is functional, cell-based. The conditions noted are these: 2008/MRP1, 120 h.
Data set [11] can be described thus: Selectivity ratio of IC50 for human 2008/MRP1 cells to IC50 for human 2008/P cells. The format is functional. In a few lines: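 Ratio of doxorubicin or etoposide IC50 in the MRP1 transfectant to IC50 in the parental line. Both IC50 values come from the 5-day MTS proliferation assay without modulator.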

T1 sequence (P33527 whole entry): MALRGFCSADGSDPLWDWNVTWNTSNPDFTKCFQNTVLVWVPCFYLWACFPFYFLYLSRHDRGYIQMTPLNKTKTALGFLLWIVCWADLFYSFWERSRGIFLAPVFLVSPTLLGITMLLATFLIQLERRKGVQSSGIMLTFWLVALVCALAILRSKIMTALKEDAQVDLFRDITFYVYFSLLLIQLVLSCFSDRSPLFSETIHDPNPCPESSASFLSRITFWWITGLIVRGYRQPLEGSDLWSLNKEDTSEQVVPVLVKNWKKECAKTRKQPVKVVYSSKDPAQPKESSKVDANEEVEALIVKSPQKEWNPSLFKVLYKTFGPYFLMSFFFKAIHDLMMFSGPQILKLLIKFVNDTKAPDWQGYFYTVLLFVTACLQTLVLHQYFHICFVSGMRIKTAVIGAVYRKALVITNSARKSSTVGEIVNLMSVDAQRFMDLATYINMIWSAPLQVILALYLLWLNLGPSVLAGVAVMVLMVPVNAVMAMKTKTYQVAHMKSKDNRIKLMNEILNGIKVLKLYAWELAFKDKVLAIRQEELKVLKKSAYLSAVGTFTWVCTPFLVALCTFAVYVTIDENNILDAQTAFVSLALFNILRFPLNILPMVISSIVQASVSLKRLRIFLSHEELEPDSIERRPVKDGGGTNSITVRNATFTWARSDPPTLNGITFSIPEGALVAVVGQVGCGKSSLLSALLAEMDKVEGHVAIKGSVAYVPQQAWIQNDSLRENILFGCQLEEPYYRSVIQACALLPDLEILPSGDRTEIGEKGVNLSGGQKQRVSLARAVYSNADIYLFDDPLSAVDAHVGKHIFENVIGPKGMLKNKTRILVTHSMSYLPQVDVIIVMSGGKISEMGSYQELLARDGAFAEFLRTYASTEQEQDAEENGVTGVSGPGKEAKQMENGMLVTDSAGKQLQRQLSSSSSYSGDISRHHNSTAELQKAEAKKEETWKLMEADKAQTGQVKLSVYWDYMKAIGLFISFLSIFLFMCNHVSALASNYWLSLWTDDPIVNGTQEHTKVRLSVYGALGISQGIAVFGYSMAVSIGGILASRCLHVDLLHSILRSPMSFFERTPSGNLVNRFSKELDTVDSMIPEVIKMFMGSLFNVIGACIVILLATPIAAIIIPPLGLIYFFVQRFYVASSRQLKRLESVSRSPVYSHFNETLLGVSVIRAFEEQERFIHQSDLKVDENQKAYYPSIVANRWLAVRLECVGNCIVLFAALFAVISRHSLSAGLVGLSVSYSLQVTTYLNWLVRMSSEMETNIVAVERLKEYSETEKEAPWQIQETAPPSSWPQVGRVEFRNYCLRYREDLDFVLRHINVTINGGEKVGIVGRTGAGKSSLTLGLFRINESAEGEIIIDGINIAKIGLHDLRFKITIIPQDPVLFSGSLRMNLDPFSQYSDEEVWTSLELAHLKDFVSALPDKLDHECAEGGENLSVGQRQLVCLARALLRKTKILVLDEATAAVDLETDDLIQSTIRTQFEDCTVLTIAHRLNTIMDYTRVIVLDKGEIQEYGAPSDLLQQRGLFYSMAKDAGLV
Chain of ATP-binding cassette sub-family C member 2 (Q92887 whole entry): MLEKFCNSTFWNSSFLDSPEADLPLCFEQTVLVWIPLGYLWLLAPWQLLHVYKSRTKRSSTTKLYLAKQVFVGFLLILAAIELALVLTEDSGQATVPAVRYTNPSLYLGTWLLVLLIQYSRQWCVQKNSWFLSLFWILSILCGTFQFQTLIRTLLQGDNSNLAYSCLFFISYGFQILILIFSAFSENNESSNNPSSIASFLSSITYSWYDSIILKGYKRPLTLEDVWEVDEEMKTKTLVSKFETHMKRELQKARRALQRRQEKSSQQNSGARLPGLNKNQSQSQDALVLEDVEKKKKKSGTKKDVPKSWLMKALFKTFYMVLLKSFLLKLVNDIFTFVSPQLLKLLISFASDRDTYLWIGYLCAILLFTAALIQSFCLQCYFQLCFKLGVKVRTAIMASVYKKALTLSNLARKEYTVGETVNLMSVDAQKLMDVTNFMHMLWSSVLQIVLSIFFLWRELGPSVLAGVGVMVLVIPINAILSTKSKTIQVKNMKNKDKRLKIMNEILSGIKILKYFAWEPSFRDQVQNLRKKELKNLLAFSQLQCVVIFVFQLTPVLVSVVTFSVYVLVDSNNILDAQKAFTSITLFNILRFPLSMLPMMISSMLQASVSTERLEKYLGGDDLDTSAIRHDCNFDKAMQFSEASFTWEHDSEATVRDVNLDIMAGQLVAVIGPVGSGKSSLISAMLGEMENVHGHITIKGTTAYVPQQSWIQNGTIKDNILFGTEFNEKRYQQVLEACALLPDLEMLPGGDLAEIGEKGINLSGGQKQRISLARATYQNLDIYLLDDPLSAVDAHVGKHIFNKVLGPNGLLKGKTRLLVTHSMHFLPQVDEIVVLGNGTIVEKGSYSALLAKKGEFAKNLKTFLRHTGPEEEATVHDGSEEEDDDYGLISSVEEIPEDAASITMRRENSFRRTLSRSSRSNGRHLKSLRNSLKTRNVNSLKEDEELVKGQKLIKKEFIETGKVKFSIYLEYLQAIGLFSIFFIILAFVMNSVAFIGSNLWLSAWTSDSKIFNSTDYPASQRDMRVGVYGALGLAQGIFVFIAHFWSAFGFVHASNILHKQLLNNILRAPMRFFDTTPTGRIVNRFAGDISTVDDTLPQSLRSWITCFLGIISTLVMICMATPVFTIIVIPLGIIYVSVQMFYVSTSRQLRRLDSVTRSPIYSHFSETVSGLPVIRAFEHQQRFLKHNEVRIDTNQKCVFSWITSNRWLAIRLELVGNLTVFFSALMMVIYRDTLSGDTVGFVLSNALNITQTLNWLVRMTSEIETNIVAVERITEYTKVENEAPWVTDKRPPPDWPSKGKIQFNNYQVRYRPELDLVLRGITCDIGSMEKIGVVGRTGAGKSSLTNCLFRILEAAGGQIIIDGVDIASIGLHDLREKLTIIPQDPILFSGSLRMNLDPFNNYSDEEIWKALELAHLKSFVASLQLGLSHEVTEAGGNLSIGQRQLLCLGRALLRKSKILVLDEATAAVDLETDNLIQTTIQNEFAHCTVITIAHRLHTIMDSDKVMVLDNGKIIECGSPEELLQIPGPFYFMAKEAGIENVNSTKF

`CCc1ccc2oc(-c3ccc(OCCOCCOCCOCCOCCOc4ccc(-c5cc(=O)c6cc(CC)ccc6o5)cc4)cc3)cc(=O)c2c1`: the Activity entry in data set [1] and in data set [2] was “Non-toxic” in each case. Moreover, the half-maximal inhibitory concentration (IC50) (usually the midpoint of a concentration-inhibition curve) in [3] is 62.6 µM; in data set [4], 46.1 µM.
`Cc1ccc2oc(-c3ccc(OCCOCCOCCOCCOCCOCCOc4ccc(-c5cc(=O)c6cc(C)ccc6o5)cc4)cc3)cc(=O)c2c1`: the Activity result in data set [1] and in [2] was “Non-toxic” each time. For the same molecule, the 50% inhibitory concentration (IC50) in data set [3] and in data set [4] was more than 100 µM each time.
In the case of `O=c1cc(-c2ccc(OCCOCCOCCOc3ccc(-c4cc(=O)c5c(O)cc(O)cc5o4)cc3)cc2)oc2cc(O)cc(O)c12`, the IC50 in [3] and in data set [4] was more than 100 µM throughout.
For the molecule `Cc1c(-c2ccc(OCCOCCOCCOCCOCCOCCOc3ccc(-c4oc5ccccc5c(=O)c4C)cc3)cc2)oc2ccccc2c1=O`, the Activity result in data set [1] and in data set [2] was “Non-toxic” in each case.
Turning to `Cc1ccc2c(=O)cc(-c3ccc(OCCOCCOCCOCCOc4ccc(-c5cc(=O)c6ccc(C)cc6o5)cc4)cc3)oc2c1`, the Activity result in [1] and in data set [2] was “Non-toxic” throughout. Besides, the half-inhibitory concentration (IC50) in data set [3] and in [4] was more than 100 µM each time.
For the molecule `CCc1ccc2oc(-c3ccc(OCCOCCOCCOCCOCCOCCOc4ccc(-c5cc(=O)c6cc(CC)ccc6o5)cc4)cc3)cc(=O)c2c1`, the Activity result in data set [1] and in data set [2] was “Non-toxic” each time. For the same molecule, the IC50 in data set [3] is more than 96 µM; in [4], 76.2 µM.
Take `Cc1ccc2c(=O)cc(-c3ccc(OCCOCCOCCOCCOCCOc4ccc(-c5cc(=O)c6ccc(C)cc6o5)cc4)cc3)oc2c1`: the Activity result in data set [1] and in [2] was “Non-toxic” throughout. For the same molecule, the half-maximal inhibitory concentration (IC50) in data set [3] came out at 60.6 µM; in data set [4] it was 53.3 µM.
For `O=c1cc(-c2ccc(OCCOCCOCCOCCOCCOCCOCCOCCOCCOCCOCCOCCOCCOc3ccc(-c4cc(=O)c5ccccc5o4)cc3)cc2)oc2ccccc12`, the Activity entry in [1] and in data set [2] was “Non-toxic” each time.
`Cc1ccc2oc(-c3ccc(OCCOCCOCCOCCOCCOc4ccc(-c5cc(=O)c6cc(C)ccc6o5)cc4)cc3)cc(=O)c2c1`: in the data set filed under Homo sapiens, the outcome was Active. The Activity entry in data set [1] and in [2] was “Non-toxic” in each case. The 50% inhibitory concentration (IC50) in data set [3] and in data set [4] was more than 100 µM in each case.
Turning to `O=c1c(O)c(-c2cc(O)c(O)c(O)c2)oc2cc(O)cc(O)c12` [MYRICETIN], the IC50 in data set [5] was 22 µM.
For the molecule `O=c1cc(-c2ccc(OCCOCCOCCOCCOc3ccc(-c4cc(=O)c5c(O)cc(O)cc5o4)cc3)cc2)oc2cc(O)cc(O)c12`, the IC50 in data set [3] and in [4] was more than 100 µM each time.
Consider `O=c1cc(-c2ccc(OCCOCCOCCOCCOc3ccc(-c4cc(=O)c5ccccc5o4)cc3)cc2)oc2ccccc12`, for which the results for the IC50 in data set [3] and in data set [4] were more than 100 µM and more than 93 µM, respectively.
As to `O=c1cc(-c2ccc(OCCOCCOCCOCCOCCOc3ccc(-c4cc(=O)c5ccc(F)cc5o4)cc3)cc2)oc2cc(F)ccc12`, the Activity entry in [1] and in data set [2] was “Non-toxic” throughout. Further, the IC50 in data set [3] was 17.5 µM; in [4], 8.9 µM.
Take `Cc1ccc2oc(-c3ccc(OCCOCCOCCOCCOc4ccc(-c5cc(=O)c6cc(C)ccc6o5)cc4)cc3)cc(=O)c2c1`: the Activity result in data set [1] and in [2] was “Non-toxic” each time. In addition, the IC50 in data set [3] was more than 100 µM; in data set [4], more than 77 µM.
Consider `Cc1onc2c1c(=O)n([C@H]1CCC[C@@H](CNC(=O)c3ccccc3)C1)c1cccc(Cl)c21`, for which the Activity with Mus musculus came out at 63%.
As to `O=c1cc(-c2ccc(OCCOCCOCCOCCOCCOCCOCCOc3ccc(-c4cc(=O)c5c(O)cc(O)cc5o4)cc3)cc2)oc2cc(O)cc(O)c12`, the Activity in data set [6] came to 1.5.
On to `CCCN(CCC)S(=O)(=O)c1ccc(C(=O)O)cc1` [PROBENECID], for which, in the data set filed under Homo sapiens, the outcome was inactive. The Activity entry in data set [7] and in [8] was “Not Active” each time.
In the case of `O=c1cc(-c2ccc(OCCOCCOCCOCCOCCOCCOc3ccc(-c4cc(=O)c5ccccc5o4)cc3)cc2)oc2ccccc12`, the Activity entry in data set [1] was “Non-toxic”; in data set [2], “Non-toxic”; in data set [6], 7.8. Besides, the half-inhibitory concentration (IC50) in [3] worked out at 3.7 µM; in data set [4], 2.8 µM.
Take `COc1cccc2c1C(=O)c1c(O)c3c(c(O)c1C2=O)C[C@@](O)(C(=O)CO)C[C@@H]3O[C@H]1C[C@H](N)[C@H](O)[C@H](C)O1` [DOXORUBICIN]: the IC50 in [9] is 0.063 µM; in data set [10], 0.577 µM. Also, in data set [11], the “Ratio IC50” value is 9.2.
In the case of `O=c1cc(-c2ccc(OCCOCCOCCOCCOCCOCCOCCOc3ccc(-c4cc(=O)c5ccccc5o4)cc3)cc2)oc2ccccc12`, the Activity result in data set [1] and in data set [2] was “Non-toxic” each time.
For the molecule `COc1ccc(CCN(C)CCCC(C#N)(c2ccc(OC)c(OC)c2)C(C)C)cc1OC` (centres undefined), the outcome in the data set listed under Homo sapiens was inactive.
`Cc1ccc2c(=O)cc(-c3ccc(OCCOCCOCCOCCOCCOCCOc4ccc(-c5cc(=O)c6ccc(C)cc6o5)cc4)cc3)oc2c1`: the Activity result in data set [1] and in [2] was “Non-toxic” throughout. The 50% inhibitory concentration (IC50) in [3] is 6.1 µM; in data set [4], 10.2 µM.
In the case of `O=c1cc(-c2ccc(OCCOCCOCCOCCOCCOCCOc3ccc(-c4cc(=O)c5ccc(F)cc5o4)cc3)cc2)oc2cc(F)ccc12`, the Activity entry in [1] and in data set [2] was “Non-toxic” each time. Also, the half-maximal inhibitory concentration (IC50) worked out at 4.4 µM in [3] and 5.2 µM in data set [4].
`CCc1ccc2oc(-c3ccc(OCCOCCOCCOCCOc4ccc(-c5cc(=O)c6cc(CC)ccc6o5)cc4)cc3)cc(=O)c2c1`: the Activity entry in data set [1] and in [2] was “Non-toxic” in each case. Also, the half-inhibitory concentration (IC50) in data set [3] came to 77.7 µM; in [4], 69.5 µM.
Turning to `O=c1cc(-c2ccc(OCCOCCOCCOCCOCCOCCOCCOCCOc3ccc(-c4cc(=O)c5ccccc5o4)cc3)cc2)oc2ccccc12`, the Activity entry in [1] and in [2] was “Non-toxic” each time.
In the case of `O=c1cc(-c2ccc(OCCOCCOCCOCCOCCOCCOCCOCCOCCOc3ccc(-c4cc(=O)c5ccccc5o4)cc3)cc2)oc2ccccc12`, the Activity entry in data set [1] and in [2] was “Non-toxic” throughout.
Regarding `CN(C)C(=O)CCSC(SCCC(=O)O)c1cccc(/C=C/c2ccc3ccc(Cl)cc3n2)c1` (centres undefined), the outcome in the data set listed under Homo sapiens was inactive.
In the case of `Cc1c(-c2ccc(OCCOCCOCCOCCOCCOc3ccc(-c4oc5ccccc5c(=O)c4C)cc3)cc2)oc2ccccc2c1=O`, the Activity entry in data set [1] and in data set [2] was “Non-toxic” each time.
